Assay [1] concerns P388. The assay is described as follows: Percent increase in life span observed in P-388 cells infected male CDF1 hybrid mice after intraperitoneal administration at 450 ug/kg optimal dose. It counts as functional, Mus musculus. In outline:
(§1)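 Male CDF1 mice, seven per group, given 10^6 P388 cells ip on day 0. Drugs were given ip in 10% Me2SO-saline on days 1, 5 and 9, with solutions kept at 0-4 °C, protected from light and checked for homogeneity by HPLC. A range of doses was run and the optimal nontoxic dose reported. Read-outs were median survival time, percent increase in life span, and cures (over-60-day survivors, average of two experiments).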

Assay [2] deals with CCRF-CEM. The experiment in a line: Growth inhibitory activity against human lymphoblastic leukemia cells(CCRF-CEM). The assay is classed as functional. The following applies: read-out: ID50 (the source's name). In outline:
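Log-phase human lymphoblastic leukemia CCRF-CEM cells grown in suspension culture. Compounds dissolved in Me2SO, final growth medium contained 5% Me2SO. Test solutions kept at 0-4 °C, protected from light, homogeneity checked by HPLC before testing. ID50 reported in ng/mL.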

For assay [3], the species on record is Mus musculus. The assay is described as follows: Male CDF1 hybrid treated mice out of seven which survived over 60 days after the treatment. The assay is classed as functional. In outline:
as §1

Assay [4] concerns P388. The assay is described as follows: Median survival time observed in P-388 cells infected male CDF1 hybrid mice after intraperitoneal administration at 450 ug/kg optimal dose. It counts as functional, Mus musculus. In outline: as §1
Assay [5] is filed under the species Bos taurus. The experiment in a line: (§2) Melting temperature of DNA-drug complex minus melting temperature of purified calf-thymus DNA. It counts as functional. In outline: (§3)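 Calf-thymus DNA, purified. ΔTm is the Tm of the DNA-drug complex minus the Tm of DNA alone. Medium was 0.01 M phosphate buffer, pH 7.0, with EDTA.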
Assay [6] concerns P388. The experiment in a line: Median survival time observed in P-388 cells infected male CDF1 hybrid mice after intraperitoneal administration at 125 ug/kg optimal dose. It counts as functional, Mus musculus. In outline:
as §1

Assay [7] relates to P388. The experiment in a line: Percent increase in life span observed in P-388 cells infected male CDF1 hybrid mice after intraperitoneal administration at 125 ug/kg optimal dose. The assay is classed as functional, Mus musculus. In outline:
as §1

Assay [8] concerns P388. The experiment in a line: Median survival time observed in P-388 cells infected male CDF1 hybrid mice after intraperitoneal administration at 600 ug/kg optimal dose. The assay is classed as functional, Mus musculus. In outline:
as §1

In assay [9] the test system is P388. The experiment in a line: Percent increase in life span observed in P-388 cells infected male CDF1 hybrid mice after intraperitoneal administration at 600 ug/kg optimal dose. It counts as functional, Mus musculus. In outline:
as §1

Assay [10] has as its system Nucleic Acid. The description is as §2. To be noted: Bos taurus. It counts as functional. In outline: as §3
The subject of assay [11] is P388. The assay is described as follows: Median survival time observed in P-388 cells infected male CDF1 hybrid mice after intraperitoneal administration at 900 ug/kg optimal dose. The assay is classed as functional, Mus musculus. In outline: as §1
In assay [12] the test system is P388. The assay is described as follows: Percent increase in life span observed in P-388 cells infected male CDF1 hybrid mice after intraperitoneal administration at 900 ug/kg optimal dose. It counts as functional, Mus musculus. In outline:
as §1

Assay [13] relates to P388. The experiment in a line: Median survival time observed in P-388 cells infected male CDF1 hybrid mice after intraperitoneal administration at 1200 ug/kg optimal dose. It counts as functional, Mus musculus. In outline:
as §1

The test system of assay [14] is P388. The assay is described as follows: Percent increase in life span observed in P-388 cells infected male CDF1 hybrid mice after intraperitoneal administration at 1200 ug/kg optimal dose. The assay is classed as functional, Mus musculus. In outline: as §1

Each structure is given as a SMILES string. Converted amounts (≈) assume the structure as drawn. Starred links: 1 amine or outer side, 2 acyl side, 3 side chain; linkers in the order of their positions; H or OH if unused. Positions of bridges follow the written chain, without caps; N, C: chain ends. Non-standard residues stand in square brackets, D forms with d. Residues, ends and D or L forms follow the SMILES beside them. Chains are numbered I, II in the order given. Actinocin(1to9) = Cc1c2oc3c(C)ccc(C(=O)[*:2])c3nc-2c(C(=O)[*:1])c(N)c1=O; NMeV = CN[C@H](C(=O)O)C(C)C; Sar = CNCC(=O)O

By ILS is commonly meant the gain in survival time of treated over control animals, in per cent. High values mean much gain in survival, low ones little gain in survival. The term ΔTm denotes the shift of the melting midpoint relative to a reference.

Consider `Cc1nc2c(C(=O)N[C@@H]3C(=O)N[C@H](C(C)C)C(=O)N4CCC[C@H]4C(=O)N(C)CC(=O)N(C)[C@@H](C(C)C)C(=O)O[C@@H]3C)c3nc4c(C(=O)N[C@@H]5C(=O)N[C@H](C(C)C)C(=O)N6CCC[C@H]6C(=O)N(C)CC(=O)N(C)[C@@H](C(C)C)C(=O)O[C@@H]5C)cc(=O)c(C)c-4oc3c(C)c2o1`, for which, in assay [1], the ILS was found to be 182%. Besides, the IC50 in assay [2] was found to be 0.23 µg/mL (≈ 0.178 µM). This molecule yielded a Cures in assay [3] of 1. Besides, the MST in assay [4] was found to be 31 days.
In the case of `Cc1c2oc3c(C)ccc(C(=O)N[C@@H]4C(=O)N[C@H](C(C)C)C(=O)N5CCC[C@H]5C(=O)N(C)CC(=O)N(C)[C@@H](C(C)C)C(=O)O[C@@H]4C)c3nc-2c(C(=O)N[C@@H]2C(=O)N[C@H](C(C)C)C(=O)N3CCC[C@H]3C(=O)N(C)CC(=O)N(C)[C@@H](C(C)C)C(=O)O[C@@H]2C)c(N)c1=O` [DACTINOMYCIN] (I: T[dV]P[Sar][NMeV] / II: T[dV]P[Sar][NMeV]; ester I:1-I:C, II:1-II:C; linker I:N-II:N via Actinocin(1to9)), the ΔTm in [5] was 7.1 °C. Besides, in [2], the IC50 was 0.04 µg/mL (≈ 0.0319 µM). The Cures in assay [3] is 1. Besides, the MST in assay [6] stood at 26 days. Further, the ILS in [7] was 136%.
With `Cc1ccc(C(=O)N[C@@H]2C(=O)N[C@H](C(C)C)C(=O)N3CCC[C@H]3C(=O)N(C)CC(=O)N(C)[C@@H](C(C)C)C(=O)O[C@@H]2C)c2c1Oc1c(c(C(=O)N[C@@H]3C(=O)N[C@H](C(C)C)C(=O)N4CCC[C@H]4C(=O)N(C)CC(=O)N(C)[C@@H](C(C)C)C(=O)O[C@@H]3C)c3nc(-c4ccc(Cl)cc4)c(=O)oc3c1C)N2`, in [2], the IC50 was 1.6 µg/mL (≈ 1.14 µM). Also, the Cures in [3] is recorded as 0. This molecule also returned an MST in assay [8] of 29 days. Further, the increase in life span (ILS) in assay [9] is 164%.
In the case of `Cc1nc2c(C(=O)N[C@H]3C(=O)N[C@H](C(C)C)C(=O)N4CCC[C@H]4C(=O)N(C)CC(=O)N(C)[C@@H](C(C)C)C(=O)O[C@H]3C)c3nc4c(C(=O)N[C@@H]5C(=O)N[C@H](C(C)C)C(=O)N6CCC[C@H]6C(=O)N(C)CC(=O)N(C)[C@@H](C(C)C)C(=O)O[C@@H]5C)cc(=O)c(C)c-4oc3c(C)c2o1`, the ΔTm in assay [10] is 1 °C.
Take `Cc1c2oc3c(C)c4oc(-c5c(F)c(F)c(F)c(F)c5F)nc4c(C(=O)N[C@@H]4C(=O)N[C@H](C(C)C)C(=O)N5CCC[C@H]5C(=O)N(C)CC(=O)N(C)[C@@H](C(C)C)C(=O)O[C@@H]4C)c3nc-2c(C(=O)N[C@@H]2C(=O)N[C@H](C(C)C)C(=O)N3CCC[C@H]3C(=O)N(C)CC(=O)N(C)[C@@H](C(C)C)C(=O)O[C@@H]2C)cc1=O`: the IC50 in assay [2] was 0.63 µg/mL (≈ 0.435 µM). The MST in assay [11] was determined as 3 days. In [3], this molecule gave a Cures of 1. The molecule also yielded an ILS in assay [12] of 172%.
In the case of `Cc1ccc(C(=O)N[C@@H]2C(=O)N[C@H](C(C)C)C(=O)N3CCC[C@H]3C(=O)N(C)CC(=O)N(C)[C@@H](C(C)C)C(=O)O[C@@H]2C)c2c1Oc1c(c(C(=O)N[C@@H]3C(=O)N[C@H](C(C)C)C(=O)N4CCC[C@H]4C(=O)N(C)CC(=O)N(C)[C@@H](C(C)C)C(=O)O[C@@H]3C)c3nc(-c4ccc5ccccc5c4)c(=O)oc3c1C)N2`, the IC50 in [2] is 1 µg/mL (≈ 0.703 µM). In addition, the MST in assay [13] is 26 days. This molecule also showed an increase in lifespan (ILS) in assay [14] of 136%. For the same molecule, the Cures in assay [3] stood at 0.
Turning to `CCCCCCc1nc2c(C(=O)N[C@@H]3C(=O)N[C@H](C(C)C)C(=O)N4CCC[C@H]4C(=O)N(C)CC(=O)N(C)[C@@H](C(C)C)C(=O)O[C@@H]3C)c3c(c(C)c2oc1=O)Oc1c(C)ccc(C(=O)N[C@@H]2C(=O)N[C@H](C(C)C)C(=O)N4CCC[C@H]4C(=O)N(C)CC(=O)N(C)[C@@H](C(C)C)C(=O)O[C@@H]2C)c1N3`, the IC50 in assay [2] is 2.08 µg/mL (≈ 1.51 µM). In assay [13], this molecule gave an MST of 25 days. In assay [14], this molecule yielded an ILS of 127%. The Cures in assay [3] worked out at 0.
For `Cc1nc2c(C(=O)N[C@@H]3C(=O)N[C@H](C(C)C)C(=O)N4CCC[C@H]4C(=O)N(C)CC(=O)N(C)[C@@H](C(C)C)C(=O)O[C@@H]3C)c3c(c(C)c2o1)Oc1c(C)ccc(C(=O)N[C@@H]2C(=O)N[C@H](C(C)C)C(=O)N4CCC[C@H]4C(=O)N(C)CC(=O)N(C)[C@@H](C(C)C)C(=O)O[C@@H]2C)c1N3`, in that order: 2.9 µg/mL (≈ 2.26 µM), 21 days, 91% and 0.
